Measurements from PubChem BioAssay.
Activity calls are given as the source filed them. Unless noted, no stated cut-off is given here; in the data, active means inhibition above about 30%; inactive means the rest.

Experiments:
[1] = Her2 expression decrease, cell viability multiplex – SKBR3 breast tumor cells, AlphaScreen, ATP viability, primary screen (AID 461;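 active means Her2 level under about 52% in both replicate screens, with viability over 70% of control, limit read from the data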;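 on Her2 level: lower value means less Her2 protein in the cells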;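 on viability: percent of carrier control wells set as 100% viability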); conditions: SKBR3 Her2 protein level, 18-24 h, measured here: SKBR3 viability, ATP luminescence, at 10 µM
[2] = target: Receptor tyrosine-protein kinase erbB-2 (Homo sapiens) (UniProt P04626); test: as above; conditions: 18-24 h, at 10 µM, stronger effect = lower value
[3] = reduced viability of SK-BR-3 breast cancer cells – cell-based, 24 h, human, pilot screen (AID 572;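 active means viability at or below 10% of carrier control in both of two separate runs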;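 further: compound exposure lasted between 18 and 24 h rather than exactly 24 h; 100% = carrier-treated control wells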); conditions: SK-BR-3 viability, CellTiter-Glo luminescence, at 10 µM, stronger effect = lower value
[4] = HUVEC growth inhibition – cell-based, human, primary screen (AID 575;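 active means viability at or below 30% in both replicate assays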;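 further: 100% = median of untreated cell wells with 0.1% DMSO on each plate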); conditions: HUVEC proliferation, CellTiter-Glo luminescence, 72 h; at 10 µM; stronger effect = lower value
Outline: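 Material: primary human umbilical vein endothelial cells / Schedule: 72 h exposure, 37 °C, 5% CO2, 30 min RT equilibration / Signal: ATP-based CellTiter-Glo luminescent read / Read-out basis: percent of median DMSO-control luminescence / Control set: 32 DMSO-only cell-control wells (high), 32 MePR drug-control wells (low) per plate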

[5] = H69AR cell proliferation blockers – human, duplicate replicates, primary screen (AID 580;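 active means viability at or under a set limit in both replicates, limit being median viability minus 3 SD, cut at about 48% in these data, passing the limit was not always enough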;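 further: 100% = mean luminescence of untreated wells and 0% = no signal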); conditions: H69AR lung tumor cells viability, ATP luminescence, 72 h; at 10 µM; stronger effect = lower value
[6] = MRP1 drug-resistance reversers in H69AR cells – cell-based, doxorubicin co-treatment, pilot screen (AID 601;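 active means viability loss from added drug above about 55%, and viability with drug at most 40%, in both replicates, limit read from the data, passing the limit was not always enough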); conditions: CellTiter-Glo, 72 h, at 10 µM; for differential viability (reversal): stronger effect = higher value
[7] = yeast transport mutant growth inhibition pilot in 384-well plates, post-Golgi transport modulator project (AID 636; in the data active means inhibition above about 31%); conditions: absorbance 615 nm, about 18 h, stronger effect = higher value
[8] = growth suppression of yeast trafficking mutant, preliminary HTS, modulators of trafficking downstream of Golgi apparatus project, 1536-format plate, OD 615 nm (AID 637); conditions: yeast transport mutant growth, absorbance 615 nm, 18 h; stronger effect = higher value
[9] = H69AR cells + 2 uM doxorubicin, measured here: viability with 2 uM doxorubicin, stronger effect = lower value
[10] = H69AR cells, compound alone cytotoxicity

Sequence of Receptor tyrosine-protein kinase erbB-2 (Homo sapiens) (P04626 whole entry, looked up): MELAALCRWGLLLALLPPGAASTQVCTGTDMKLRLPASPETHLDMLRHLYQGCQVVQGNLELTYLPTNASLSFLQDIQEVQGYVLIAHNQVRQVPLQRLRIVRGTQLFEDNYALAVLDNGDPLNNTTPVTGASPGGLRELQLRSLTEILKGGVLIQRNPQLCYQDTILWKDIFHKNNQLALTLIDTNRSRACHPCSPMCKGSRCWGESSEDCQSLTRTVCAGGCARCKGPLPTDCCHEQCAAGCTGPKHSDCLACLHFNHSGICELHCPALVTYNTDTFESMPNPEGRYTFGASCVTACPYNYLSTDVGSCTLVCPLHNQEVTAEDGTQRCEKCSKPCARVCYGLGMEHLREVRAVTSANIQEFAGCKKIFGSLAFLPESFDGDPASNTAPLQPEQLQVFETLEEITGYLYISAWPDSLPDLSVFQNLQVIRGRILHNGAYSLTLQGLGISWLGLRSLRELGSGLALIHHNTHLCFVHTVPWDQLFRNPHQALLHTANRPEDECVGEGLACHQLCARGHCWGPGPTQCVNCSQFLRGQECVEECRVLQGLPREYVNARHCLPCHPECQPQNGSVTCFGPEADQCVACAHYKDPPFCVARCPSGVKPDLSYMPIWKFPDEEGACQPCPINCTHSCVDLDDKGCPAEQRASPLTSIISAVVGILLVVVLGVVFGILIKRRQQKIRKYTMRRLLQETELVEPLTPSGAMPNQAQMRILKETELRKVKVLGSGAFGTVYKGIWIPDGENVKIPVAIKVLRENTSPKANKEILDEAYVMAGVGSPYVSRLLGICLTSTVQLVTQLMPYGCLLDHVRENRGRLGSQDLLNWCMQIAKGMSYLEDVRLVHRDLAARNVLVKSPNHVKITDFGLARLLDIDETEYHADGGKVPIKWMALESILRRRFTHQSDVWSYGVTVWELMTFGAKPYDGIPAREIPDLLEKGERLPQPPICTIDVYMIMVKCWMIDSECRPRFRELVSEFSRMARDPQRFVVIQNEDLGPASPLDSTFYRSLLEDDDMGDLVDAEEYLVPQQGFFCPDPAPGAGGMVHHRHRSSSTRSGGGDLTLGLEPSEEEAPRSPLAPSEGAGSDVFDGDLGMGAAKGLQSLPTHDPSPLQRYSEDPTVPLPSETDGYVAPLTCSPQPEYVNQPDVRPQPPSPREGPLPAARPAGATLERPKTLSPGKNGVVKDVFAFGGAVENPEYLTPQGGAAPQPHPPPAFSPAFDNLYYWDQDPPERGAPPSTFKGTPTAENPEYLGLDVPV

Row | Structure (SMILES) | viability [1] [%] | Her2 level [2] | viability [3] | viability [4] | viability [5] | differential viability (reversal) ([6]; H69AR cells + 2 uM doxorubicin) | viability [6, 9] [%] | viability [6, 10] [%] | inhibition [7] | inhibition [8]
1 | CSCC[C@@H](Nc1nc(-c2ccccc2)nc2c1oc1ccccc12)C(=O)O | 91 | 75% (inactive) | 91% (inactive) | 84.2% (inactive) | 93.8% (inactive) | -1.28% (inactive) | 95.1 | 93.8 | -7.43% (inactive) | -0.82% (inactive)
2 | Cc1nc(/N=C\N(C)C)sc1C(=O)Nc1ccccc1 | 93 | 82% (inactive) | 93% (inactive) | 100% (inactive) | 96.2% (inactive) | 1.87% (inactive) | 94.3 | 96.2 | -5.81% (inactive) | -8% (inactive)
3 | CS(=O)(=O)c1ccc2nc(NC(=O)CCC(=O)c3cccs3)sc2c1 | 91 | 102% (inactive) | 91% (inactive) | 87.5% (inactive) | 69.8% (inactive) | -4.38% (inactive) | 74.2 | 69.8 | -1.05% (inactive) | 4.35% (inactive)
4 | O=C(NCc1ccc2c(c1)OCO2)c1cc2n(n1)C(C(F)(F)F)CC(c1ccc3c(c1)OCO3)N2 (stereo not given) | 98 | 82% (inactive) | 98% (inactive) | 73.8% (inactive) | 84.2% (inactive) | 9.51% (inactive) | 74.7 | 84.2 | -2.89% (inactive) | 5% (inactive)
5 | CCOC(=O)c1c(NC(=O)c2cccs2)sc(C)c1C | 77 | 83.5% (inactive) | 77% (inactive) | 67.8% (inactive) | 86.2% (inactive) | 2.64% (inactive) | 83.6 | 86.2 | -5.33% (inactive) | -0.16% (inactive)
6 | Cc1ccc(SCCNS(=O)(=O)c2ccc(F)cc2)cc1 | 85 | 112% (inactive) | 85% (inactive) | 78.8% (inactive) | 105% (inactive) | 13.5% (inactive) | 91.1 | 105 | -6.8% (inactive) | -2.42% (inactive)
7 | CCC(=O)Nc1cc(C(=O)NCC2CCCN2CC)c(OC)cc1N(C)C (stereo not given) | 101 | 111% (inactive) | 101% (inactive) | 91.8% (inactive) | 114% (inactive) | 19.7% (inactive) | 93.9 | 114 | -1.47% (inactive) | -3.23% (inactive)
8 | CCOCCCNC(=O)C1CCN(S(=O)(=O)N(CC(C)C)CC(C)C)CC1 | 121 | 100% (inactive) | 121% (inactive) | 97.9% (inactive) | 111% (inactive) | 24% (inactive) | 87.3 | 111 | -4.13% (inactive) | 2.1% (inactive)
9 | O=C(COc1ccc(F)cc1Br)N1CCc2ccccc21 | 97.5 | 100% (inactive) | 97.5% (inactive) | 77.3% (inactive) | 75.3% (inactive) | -6% (inactive) | 81.3 | 75.3 | -1.43% (inactive) | -0.33% (inactive)
10 | CCN(CC)CCCn1c(=S)[nH]c2cc(Cl)ccc2c1=O | 101 | 96% (inactive) | 101% (inactive) | 106% (inactive) | 97% (inactive) | 6.63% (inactive) | 90.4 | 97 | -6.27% (inactive) | 1.8% (inactive)
11 | Clc1ccc(-n2ncc3c(NCCCn4ccnc4)ncnc32)cc1 | 87 | 76.5% (inactive) | 87% (inactive) | 91.2% (inactive) | 93.5% (inactive) | 11.3% (inactive) | 82.2 | 93.5 | -5.6% (inactive) | 3.39% (inactive)
12 | COc1ccc(C(NC(=O)C(C)(C)C)NC(=O)C(C)(C)C)cc1 | 86 | 99.5% (inactive) | 86% (inactive) | 111% (inactive) | 91.7% (inactive) | 6.21% (inactive) | 85.5 | 91.7 | -5.32% (inactive) | -0.32% (inactive)
13 | N#CC1(c2ccccc2)CCC(=NO)CC1 (stereo not given) | 106 | 91.5% (inactive) | 106% (inactive) | 90.2% (inactive) | 98.1% (inactive) | 1.23% (inactive) | 96.8 | 98.1 | -3.7% (inactive) | -2.06% (inactive)
14 | O=C1CC(c2cccc(Cl)c2)Cc2nc(N3CCN(c4ccccc4)CC3)ncc21 (stereo not given) | 88 | 118% (inactive) | 88% (inactive) | 95.7% (inactive) | 91.3% (inactive) | -0.02% (inactive) | 91.3 | 91.3 | 1.3% (inactive) | 2.67% (inactive)
15 | CCCCNC(=O)c1c(C)cc(=O)oc1C | 102 | 90.5% (inactive) | 102% (inactive) | 98.6% (inactive) | 107% (inactive) | 14.8% (inactive) | 92 | 107 | -4.53% (inactive) | -1.45% (inactive)
16 | Cc1c(C#N)sc2nc(-c3ccccc3)nc(N3CCCC3)c12 | 85.5 | 83% (inactive) | 85.5% (inactive) | 82.1% (inactive) | 77% (inactive) | -11.2% (inactive) | 88.1 | 77 | -3.59% (inactive) | -8% (inactive)
